Bioassay records from PubChem.
T cruzi growth-1: T. cruzi proliferation inhibition. inhibition, % at 8.34 µM. 77,000 tested, 5.9% active. T. cruzi beta-gal in NIH3T3, GalScreen luminescence, 90 h;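 active = mean inhibition above about 93%, with at least 55% of replicates each passing it, limit read from the data, passing the limit was not always enough; inconclusive = only one of those two conditions holds; inactive = neither condition holds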
GASC1 inh: blocks human GASC-1 (KDM4C) demethylase activity; GST-KDM4C 2-372, H3K9me3 peptide, LANCE TR-FRET; inhibition, % at 12.5 µM; 96,000 tested, 0.15% active;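 active = mean replicate inhibition above about 25%, with at least 55% of replicates also reaching it, limit read from the data, passing the limit was not always enough; inconclusive = only one of those two conditions met; inactive = neither condition met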
Target sequence (Q9H3R0 2-372 limits assumed): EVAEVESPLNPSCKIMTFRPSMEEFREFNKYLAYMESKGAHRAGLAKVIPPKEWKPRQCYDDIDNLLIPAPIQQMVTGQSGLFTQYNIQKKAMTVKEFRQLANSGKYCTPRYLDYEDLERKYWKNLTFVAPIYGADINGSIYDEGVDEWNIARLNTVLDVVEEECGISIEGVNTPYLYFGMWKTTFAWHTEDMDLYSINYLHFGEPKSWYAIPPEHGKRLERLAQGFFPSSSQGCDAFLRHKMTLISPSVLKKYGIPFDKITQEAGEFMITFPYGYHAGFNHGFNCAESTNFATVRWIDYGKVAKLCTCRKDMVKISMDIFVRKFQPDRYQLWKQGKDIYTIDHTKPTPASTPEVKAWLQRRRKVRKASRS
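System: N-terminal GST-fused human GASC-1 (KDM4C) fragment, residues 2-372; amount: enzyme final amount 10 nM; incubation: reaction 30 min RT, detection step 1 h RT; medium: HEPES buffer, pH 7.5, plus ascorbate; technique: LANCE TR-FRET, Eu antibody, ULight-streptavidin, EDTA, ex 340 nm, em 618/671 nm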
IDH1 R132H inh: IDH1 R132H (human) inhibition; AID 624101; IDH1 R132H reductase, diaphorase/resazurin fluorescence, 60 min; 70,000 tested, 0.18% active; inhibition, % at 10 µM; O75874; in the data active = inhibition above about 34%; inconclusive = no clear call, values can overlap the other calls; inactive = below about 11%;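 note: 0% = DMSO and 100% = no enzyme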
Pf Dd2 inh: inhibitors of Plasmodium falciparum Dd2 growth; 94,000 tested, 2.3% active; P. falciparum Dd2 growth, SYBR Green, 72 h; stronger effect = lower value; activity change, % at 10 µM; in the data active = activity change below about -80%; inconclusive = no clear call, values can overlap the other calls
T cruzi growth-2: Trypanosoma cruzi proliferation inhibition. T. cruzi beta-gal in NIH3T3, GalScreen luminescence, 90 h. inhibition, % at 8.35 µM. 5,600 tested, 72% active. AID 651739. shares compounds with T cruzi growth-1;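 active = mean replicate inhibition above about 95% and at least 55% of replicates individually reaching it, limit read from the data; inconclusive = only one of the two criteria is met; inactive = neither criterion is met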
T cruzi growth-3: inhibitors of T. cruzi proliferation | shares compounds with T cruzi growth-1 | 5,600 tested, 21% active | T. cruzi beta-gal in NIH3T3, GalScreen luminescence, 90 h | inhibition, % at 2.09 µM;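 active = mean inhibition above about 95%, with at least 55% of replicates also reaching it, limit read from the data; inconclusive = meets just one of the two conditions; inactive = meets neither condition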;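 note: plate controls were neutral control median for no effect and positive control median for full effect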
3T3 cytotox: cytotoxicity in mouse NIH/3T3 fibroblasts | shares compounds with T cruzi growth-1 | NIH/3T3 viability, CellTiter-Glo ATP luminescence, 90 h | cytotoxicity (signal decrease), % at 8.35 µM | 5,600 tested, 14% active | AID 651742;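 active = mean signal decrease across replicates above about 35% based on untreated-well scatter, with enough replicates individually passing, limit read from the data; inconclusive = no rule stated though some were filed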;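 note: 0% = median of neutral control wells and 100% = median of positive control wells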
NIH3T3 tox 2: kills mouse NIH/3T3 fibroblasts | inhibition, % at 24.9 µM | shares compounds with T cruzi growth-1 | NIH/3T3 viability, CellTiter-Glo ATP luminescence, 90 h | AID 651744 | 5,600 tested, 56% active;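 active = mean loss of cell viability signal at or above a set limit, and enough replicates individually reaching it; inconclusive = meets only the mean limit or only the replicate share; inactive = meets neither condition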;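 note: 0% = median of neutral control wells and 100% = median of positive control wells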
Numbers without * were called inactive. In the library only some 5.8% were active in any assay of this set; here they are far more common.

COc1ccc(C#Cc2ccc([C@@H]3[C@H](CO)N4CCCCN(C(=O)c5ccncc5)C[C@@H]34)cc2)cc1 was read as T cruzi growth-1 105.0*, GASC1 inh -1.3, Pf Dd2 inh -31.9, T cruzi growth-2 88.4, T cruzi growth-3 74.0, 3T3 cytotox 20.9 and NIH3T3 tox 2 104.1*.
`CN1C(=O)c2cc(NS(C)(=O)=O)ccc2OC[C@H]2O[C@@H](CC(=O)NCc3ccc(-c4ccccc4)cc3)CC[C@H]21` gave T cruzi growth-1 11.2 and GASC1 inh -0.1.
Screening CO[C@H]1CN(C)C(=O)c2ccc(NS(=O)(=O)c3ccccc3)cc2OC[C@H](C)N(C)C[C@H]1C returned T cruzi growth-1 -8.7, GASC1 inh 0.2, IDH1 R132H inh 0.3 and Pf Dd2 inh 19.0.
Screening CO[C@H](CN(C)S(=O)(=O)c1cccc(Cl)c1)[C@H](C)CN([C@H](C)CO)S(=O)(=O)c1cccc(Cl)c1 returned T cruzi growth-1 101.0*, GASC1 inh -0.7, IDH1 R132H inh -0.6, Pf Dd2 inh -34.5, T cruzi growth-2 113.3*, T cruzi growth-3 71.5, 3T3 cytotox inconclusive and NIH3T3 tox 2 60.0*.
OC[C@@H]1[C@@H](c2ccc(-c3cccnc3)cc2)[C@H]2CN(CC3CC3)CCCCN12 was read as T cruzi growth-1 44.2, GASC1 inh -0.7 and Pf Dd2 inh -48.8.
Screening COc1cccc(S(=O)(=O)N(C)C[C@H]2Oc3ncc(C#CC(C)C)cc3C(=O)N([C@@H](C)CO)C[C@@H]2C)c1 returned T cruzi growth-1 114.1*, GASC1 inh 0.4, IDH1 R132H inh -4.6, Pf Dd2 inh -64.0, T cruzi growth-2 83.2, T cruzi growth-3 52.8, 3T3 cytotox -13.4 and NIH3T3 tox 2 3.1.
Screening CNC[C@@H]1Oc2cc(C#Cc3ccccn3)ccc2S(=O)(=O)N([C@H](C)CO)C[C@H]1C returned T cruzi growth-1 103.5*, GASC1 inh -2.8, IDH1 R132H inh 0.3, Pf Dd2 inh -34.4, T cruzi growth-2 109.6*, T cruzi growth-3 73.3, 3T3 cytotox -7.0 and NIH3T3 tox 2 -23.7.
Screening COc1ccc(CN(C)C[C@H]2Oc3ccc(NC(=O)NC4CCCCC4)cc3CC(=O)N([C@H](C)CO)C[C@@H]2C)cc1 returned GASC1 inh 0.2 and IDH1 R132H inh 1.0.
For COc1ccc(NC(=O)N2CCCCN3[C@H](CO)[C@H](c4ccc(C5=CCCC5)cc4)[C@@H]3C2)cc1 the results were T cruzi growth-1 117.4*, Pf Dd2 inh -17.7, T cruzi growth-2 95.9*, T cruzi growth-3 106.5*, 3T3 cytotox 0.8 and NIH3T3 tox 2 inconclusive.
C[C@@H]1CN([C@@H](C)CO)C(=O)c2cccc(NC(=O)c3ccncc3)c2O[C@@H]1CN(C)C(=O)Nc1ccc(C(F)(F)F)cc1 was read as T cruzi growth-1 64.0, GASC1 inh 6.8, IDH1 R132H inh 3.1 and Pf Dd2 inh -55.3.
For COc1cccc(NC(=O)N(C)C[C@H]2Oc3cc(-c4ccccc4F)ccc3S(=O)(=O)N([C@@H](C)CO)C[C@H]2C)c1 the results were T cruzi growth-1 97.6, IDH1 R132H inh -0.1 and Pf Dd2 inh -14.9.
For COc1ccc(CN(C)C[C@H]2Oc3c(NC(=O)c4ccc(-c5nccs5)cc4)cccc3C(=O)N([C@H](C)CO)C[C@@H]2C)cc1 the results were T cruzi growth-1 9.0, GASC1 inh 0.7, IDH1 R132H inh -0.6 and Pf Dd2 inh -59.7.
For C[C@@H]1CN([C@@H](C)CO)C(=O)c2cc(/C=C/c3ccccc3)cnc2O[C@H]1CN(C)C(=O)Cc1ccccn1 the results were T cruzi growth-1 100.9*, GASC1 inh -3.1, IDH1 R132H inh -0.3, Pf Dd2 inh -20.8, T cruzi growth-2 102.8*, T cruzi growth-3 99.0*, 3T3 cytotox 14.1 and NIH3T3 tox 2 45.6*.
`CCCC#Cc1ccc2c(c1)O[C@@H](CN(C)Cc1ccc3c(c1)OCO3)[C@@H](C)CN([C@H](C)CO)S2(=O)=O` gave T cruzi growth-1 109.3*, GASC1 inh 2.7, IDH1 R132H inh 0.4, T cruzi growth-2 91.9, T cruzi growth-3 104.8*, 3T3 cytotox 13.5 and NIH3T3 tox 2 103.1*.
For O=C(C[C@@H]1C[C@H]2c3cc(NC(=O)CC4CC4)ccc3O[C@H]2[C@@H](CO)O1)NCc1cccnc1 the results were T cruzi growth-1 29.2, GASC1 inh -4.2, IDH1 R132H inh 0.1 and Pf Dd2 inh 9.2.
CNC(=O)CN(C#N)c1nc(C)cc(C)n1 was read as IDH1 R132H inh 0.1.
`Cc1ccc(S(=O)(=O)N(C)C[C@H]2Oc3ncc(C#CCC(C)C)cc3C(=O)N([C@@H](C)CO)C[C@H]2C)cc1` gave T cruzi growth-1 105.5*, GASC1 inh -0.2, IDH1 R132H inh -1.3, Pf Dd2 inh -38.4, T cruzi growth-2 104.4*, T cruzi growth-3 77.4, 3T3 cytotox 33.4 and NIH3T3 tox 2 92.7*.
`CC(C)CC#Cc1ccc([C@@H]2[C@H]3CN(S(=O)(=O)Cc4ccccc4)CCCCN3[C@H]2CO)cc1` gave T cruzi growth-1 104.5*, GASC1 inh 4.9, Pf Dd2 inh -57.4, T cruzi growth-2 98.5*, T cruzi growth-3 105.4*, 3T3 cytotox 23.7 and NIH3T3 tox 2 105.8*.
For Cc1noc(C)c1S(=O)(=O)Nc1ccc2c(c1)C(=O)N([C@H](C)CO)C[C@H](C)[C@H](CN(C)C(=O)Nc1ccc(C(F)(F)F)cc1)OCCCC[C@H](C)O2 the results were T cruzi growth-1 100.6, GASC1 inh 0.5, IDH1 R132H inh 0.3 and Pf Dd2 inh -20.3.
`Cc1ccc(S(=O)(=O)N(C)C[C@@H]2Oc3ncc(C#Cc4ccc(F)cc4)cc3C(=O)N([C@H](C)CO)C[C@@H]2C)cc1` gave T cruzi growth-1 -8.7, GASC1 inh -2.9, IDH1 R132H inh 0.1 and Pf Dd2 inh -47.4.
O=C(Cn1c(=O)oc2ccccc21)Nc1ccc(S(=O)(=O)N2CCOCC2)cc1 was read as IDH1 R132H inh -0.1.
For C[C@H](CO)N1C[C@H](C)[C@H](CN(C)Cc2ccc(C(F)(F)F)cc2)OCCCC[C@H](C)Oc2ccc(NC(=O)Nc3ccc(F)cc3)cc2C1=O the results were T cruzi growth-1 92.5, GASC1 inh -1.6 and Pf Dd2 inh -21.3.
Screening COC(=O)c1cc(OC)c(OC)cc1NC(=O)COc1cc(C)c(Br)c(C)c1 returned IDH1 R132H inh 1.6.
For COc1ccc2c3c(n(C)c2c1)[C@H](CO)N(C(=O)NC(C)C)CC31CN(C(C)=O)C1 the results were GASC1 inh 0.3 and Pf Dd2 inh 18.7.
